The text below walks through data of the RNAGym collection of RNA variant scans (doi:10.1126/science.aae0568).

The labels stand for the following.
B1: tRNA (parent)
chain: GUUCCGUUGGCGUAAUGGUAACGCGUCUCCCUCCUAAGGAGAAGACUGCGGGUUCGAGUCCCGUACGGAACG

This sample holds only a part of the variants without activity.

This data set covers variants of B1. The data set is described as follows: yeast fitness relative to wild type (ratio to wild type); higher = fitter; tRNA-Arg(CCU), competitive growth, 37 C, YPD. Summed up:
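Variants of the tRNA-Arg(CCU) gene, chemically synthesised with a 3% per-site mutation rate at 69 sites, were placed at the native genomic locus in Saccharomyces cerevisiae. The pooled strains were competed in YPD at 37°C for 24 hours in six parallel replicates. Gene amplicons from the start population and from each end population were read by 100-nucleotide paired-end sequencing. Darwinian fitness relative to wild type came from changes in genotype frequencies; genotypes needed ≥ 100 starting reads, and estimates < 0.5 were set to 0.5.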
Regarding G12A U28G, the yeast fitness was 0.607.

As to G12A U32A A40U G41C C46A G52A, the yeast fitness is no more than 0.5.

As for G12C C24U G67C, the yeast fitness is 0.536.

G12A G17C G58A A70G: the yeast fitness is no more than 0.5.

Take G12A C33A G51C: the yeast fitness is no more than 0.5.

G12A A15G A70U: the yeast fitness was 0.682.

With G12A A40C A65C, the yeast fitness stood at 0.655.

Turning to G12A U16G C49U G63A, the yeast fitness came to 0.705.

Regarding G12A C24U C55G A70U, the yeast fitness amounted to 0.531.

In the case of G12C A69C, the yeast fitness was determined as 0.806.

Regarding G12A G56A, the yeast fitness was 0.975.

Consider G12A C29A C60U, for which the yeast fitness is no more than 0.5.

On to G12C C22U U54C C61U G68A, for which the yeast fitness is no more than 0.5.

Regarding G12A A42U C61G, the yeast fitness came to 0.505.

On to G12A C34A G52C C60A, for which the yeast fitness is no more than 0.5.

G12C C24U C46U C49G C62A: the yeast fitness was no more than 0.5.

As to G12A A15C C62G A65C, the yeast fitness was no more than 0.5.

For the variant G12A C29G C66U, the yeast fitness turned out to be 0.574.

Consider G12A C24G U26G G39C C49G A65G, for which the yeast fitness is no more than 0.5.

Take G12A G25C: the yeast fitness was 0.961.

Take G12C A14G: the yeast fitness worked out at 0.793.

As for G12A C24U C27A, the yeast fitness turned out to be 0.575.

In the case of G12A A20G A45U C49G A57U, the yeast fitness is no more than 0.5.

For G12A G48A A57G G68C, the yeast fitness was 0.569.

On to G12C A45C, for which the yeast fitness worked out at 0.75.

G12C A20C G50A C60U: the yeast fitness is 0.56.

For G12A A20C U28C, the yeast fitness was found to be 0.664.

With G12A A42U, the yeast fitness came out at 0.856.

In the case of G12A A42C, the yeast fitness stood at 0.89.

On to G12C A20C A43U, for which the yeast fitness was determined as 0.632.

Consider G12C A20C A43C, for which the yeast fitness was no more than 0.5.

G12C C24G A40G: the yeast fitness is no more than 0.5.

In the case of G12A A15U C24U G44C G52C, the yeast fitness is no more than 0.5.

With G12C A37G G38A A45U, the yeast fitness is 0.506.

Turning to G12A U19C G23A U32C A43C G48C U64C, the yeast fitness was no more than 0.5.

For the variant G12C A40C, the yeast fitness amounted to 0.722.

Consider G12C A40G, for which the yeast fitness came out at 0.683.

Consider G12C A69C A70U, for which the yeast fitness was determined as 0.688.

For the variant G12A A15G G48C A57U, the yeast fitness is no more than 0.5.

For the variant G12A A15G C22U C31A U35G C61U A65C A69G, the yeast fitness is no more than 0.5.

For the variant G12A A40U A45G C60A, the yeast fitness is no more than 0.5.

As for G12C A20C, the yeast fitness was 0.699.

On to G12C A20U, for which the yeast fitness amounted to 0.75.

Consider G12C A20U C30U C49U C55U C66U, for which the yeast fitness was determined as 0.559.

For G12A C24A A36U A37G C61U G67U, the yeast fitness was no more than 0.5.

With G12C A15U C24A C61U, the yeast fitness was no more than 0.5.

Take G12A A20C A65U: the yeast fitness was 0.57.

In the case of G12A C24U A65U G68A, the yeast fitness is no more than 0.5.

Take G12A U28A U54C: the yeast fitness was no more than 0.5.

As to G12C C27G A37G, the yeast fitness is no more than 0.5.

In the case of G12A C30G A40C, the yeast fitness is no more than 0.5.

With G12A G38A G48A, the yeast fitness was no more than 0.5.

Take G12C A20U C33U: the yeast fitness is 0.555.

For G12C A36C A37U, the yeast fitness is no more than 0.5.

For G12C A20U C30U C55U C66U, the yeast fitness came out at 0.551.

For the variant G12C A14C G56C G58C, the yeast fitness is no more than 0.5.

As to G12A G17C, the yeast fitness was 0.661.

Turning to G12A C27U C30G C55U A57C, the yeast fitness was determined as 0.547.

As to G12C A40U G48C G63A, the yeast fitness was no more than 0.5.

For the variant G12A U19G U35C A40U C61A, the yeast fitness is no more than 0.5.

Consider G12A C60A G67A, for which the yeast fitness was found to be 0.68.

For the variant G12A G25A G68C, the yeast fitness was found to be 0.645.

As to G12A G18A U19C C55U A57C G58C, the yeast fitness stood at 0.638.

Turning to G12A U19A C31G C34U A57G, the yeast fitness is no more than 0.5.

On to G12C A14C C60G, for which the yeast fitness was found to be 0.618.

For G12C C24G G51C C62A U64G, the yeast fitness was determined as 0.59.

For G12A A14C U16C C31U C49G C60A, the yeast fitness is no more than 0.5.

Take G12A A36U: the yeast fitness came out at 0.612.

Consider G12C A14G G25A G41C G67A, for which the yeast fitness was no more than 0.5.

Turning to G12A C27G G50A, the yeast fitness is no more than 0.5.

Turning to G12A C61U, the yeast fitness worked out at 0.924.

Regarding G12A C61A, the yeast fitness was found to be 0.659.

Consider G12A C46G A70G, for which the yeast fitness is 0.703.

G12C C22G A40C: the yeast fitness was found to be 1.03.

As to G12A G41A G51C, the yeast fitness was no more than 0.5.

In the case of G12A A45U, the yeast fitness amounted to 1.03.

In the case of G12A A45G, the yeast fitness was 0.953.

With G12A U13G U19C A21G G52A U59G, the yeast fitness is no more than 0.5.

Consider G12A C24A U64C, for which the yeast fitness was determined as 0.682.

Consider G12A C29G A65U, for which the yeast fitness came to 0.58.

G12A U19G: the yeast fitness came out at 0.893.

G12A C30U U32G A36U G39C G50C: the yeast fitness was no more than 0.5.

As for G12A U19G U35C A40U, the yeast fitness was found to be 0.521.

Regarding G12A U32C A40G, the yeast fitness is no more than 0.5.
